According to ChEMBL document CHEMBL1649304, “Efficacy of posaconazole as treatment and prophylaxis against Fusarium solani” (Antimicrob Agents Chemother, 2010):
Values after ≈ are worked out from the molar mass of the structure shown. Active and inactive are the calls of the source. The rule behind the calls is not given here.

Tests used:
Fusarium solani [1] = experiment: Antifungal activity against inoculum of 1x10^4 conidia/ml Fusarium solani isolate 95-2478 after 48 hrs by XTT assay; assay type: functional, organism-based; settings: isolate 95-2478, 48 h
Method in brief: (§1)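 Isolate 95-2478 conidia were grown 10 days at 37°C on potato dextrose agar. They were exposed in microtiter trays to posaconazole (DMSO stock; final 0 to 8 μg/ml) in RPMI with 2% glucose and 0.165 M MOPS, pH 7.0. Incubation ran 24 or 48 h, and XTT reduction was read at 492 nm in triplicate. Absorbance was expressed as percent of growth control, and IC50/IC90 came from a four-parameter inhibitory sigmoid fit.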

Fusarium solani [2] = experiment: Antifungal activity against inoculum range 6.5 x 10^5 to 6.8 x 10^5 conidia/animal Fusarium solani infected in ICR mouse assessed as bacterial count in kidney tissue at 50 mg/kg, po BID treated after 12 hrs of inoculation; assay type: functional
Method in brief: (§2)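 Outbred ICR mice were made neutropenic with 5-fluorouracil 150 mg/kg i.v. 1 day before i.v. infection with F. solani isolate 95-2478 conidia (0.2 ml). Posaconazole oral suspension was given by gavage BID from 12 h after inoculation until day 9. Kidneys from moribund animals were homogenized and plated on potato dextrose agar, and CFU/g was counted after 48 h. Group medians were compared with untreated controls by Mann-Whitney.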

Fusarium solani [3] = experiment: Antifungal activity against inoculum range 6.5 x 10^5 to 6.8 x 10^5 conidia/animal Fusarium solani infected in ICR mouse assessed as rate of survival at 12.5 mg/kg, po BID treated after 12 hrs of inoculation; assay type: functional, organism-based; set-up: dose 12.5 mg/kg
Method in brief: (§3)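 Neutropenic ICR mice (5-fluorouracil 150 mg/kg i.v., day −1) were infected i.v. with F. solani 95-2478 conidia. Posaconazole oral suspension was gavaged BID starting 12 h postinoculation and continued to day 9, then mice were followed off therapy to day 15. Moribund mice were euthanized and death was recorded the next day. Median and percent survival come from Kaplan-Meier curves versus untreated controls.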

Fusarium oxysporum = experiment: Antifungal activity against Fusarium oxysporum isolate infected in ICR mouse; assay type: functional
Fusarium solani [4] = experiment: Antifungal activity against high inoculum 2.9 x 10^6 conidia/animal Fusarium solani infected in ICR mouse assessed as bacterial count in kidney tissue at 50 mg/kg, po BID treated after 12 hrs of inoculation; assay type: functional; method in brief: as §2
Fusarium solani [5] = experiment: Antifungal activity against inoculum range 6.5 x 10^5 to 6.8 x 10^5 conidia/animal Fusarium solani infected in ICR mouse assessed as rate of survival at 50 mg/kg, po BID treated after 12 hrs of inoculation; assay type: functional, organism-based; set-up: dose 50 mg/kg; method in brief: as §3
Fusarium solani [6] = experiment: Antifungal activity against mid- inoculum 6.5 x 10^5 conidia/ml Fusarium solani infected in ICR mouse assessed as rate of survival at 25 mg/kg, po BID treated 2 days prior of infection; assay type: functional, organism-based; set-up: dose 25 mg/kg
Method in brief: (§4)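 Dosing began 2 days before i.v. F. solani 95-2478 challenge in ICR mice made neutropenic with 5-fluorouracil (150 mg/kg i.v., day −1). Posaconazole oral suspension was gavaged BID through day 9, with observation off drug until day 15, n ≥10 per regimen. Moribund animals were euthanized and scored dead the next day. Kaplan-Meier median survival was compared with untreated controls.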

Fusarium solani [7] = experiment: Antifungal activity against inoculum range 6.5 x 10^5 to 6.8 x 10^5 conidia/animal Fusarium solani infected in ICR mouse assessed as rate of survival at 25 mg/kg, po BID treated after 12 hrs of inoculation; assay type: functional, organism-based; set-up: dose 25 mg/kg; method in brief: as §3
Fusarium solani [8] = experiment: Antifungal activity against high inoculum 2.9 x 10^6 conidia/animal Fusarium solani infected in ICR mouse assessed as bacterial count in kidney tissue at 25 mg/kg, po BID treated after 12 hrs of inoculation; assay type: functional; method in brief: as §2
Fusarium solani [9] = experiment: Antifungal activity against low - inoculum 7.5 x 10^4 conidia/ml Fusarium solani infected in ICR mouse assessed as rate of survival at 25 mg/kg, po BID treated 2 days prior of infection; assay type: functional, organism-based; set-up: dose 25 mg/kg; method in brief: as §4
Fusarium solani [10] = experiment: Antifungal activity against inoculum of 1x10^4 conidia/ml Fusarium solani isolate 95-2478 after 24 hrs by XTT assay; assay type: functional, organism-based; settings: isolate 95-2478, 24 h; method in brief: as §1
[11] = Drug concentration in uninfected nonimmunosppressed ICR mouse serum at 50 mg/kg, po BID after 4 hrs; assay type: ADME, organism-based; set-up: dose 50 mg/kg, route oral; settings: read-out: Drug uptake
Method in brief: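 Uninfected, nonimmunosuppressed mice received 5 oral-gavage BID doses, and serum was taken 4 h after the last dose. Serum (100 μl, duplicate) was placed in wells cut in potato dextrose agar seeded with Candida kefyr ATCC 66028 at 1 × 10^4 cells/ml. Inhibition zones were measured after 48 h, and concentration was interpolated from a standard curve.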

Fusarium solani [12] = experiment: Antifungal activity against inoculum range 6.5 x 10^5 to 6.8 x 10^5 conidia/animal Fusarium solani infected in ICR mouse assessed as rate of survival at 6.25 mg/kg, po BID treated after 12 hrs of inoculation; assay type: functional, organism-based; set-up: dose 6.25 mg/kg; method in brief: as §3
Fusarium solani [13] = experiment: Antifungal activity against high inoculum 2.9 x 10^6 conidia/animal Fusarium solani infected in ICR mouse assessed as rate of survival at 6.25 mg/kg, po BID treated after 12 hrs of inoculation; assay type: functional, organism-based; set-up: dose 6.25 mg/kg; method in brief: as §3
Fusarium solani [14] = experiment: Antifungal activity against low - inoculum 7.5 x 10^4 conidia/ml Fusarium solani infected in ICR mouse assessed as rate of survival at 6.25 mg/kg, po BID treated 2 days prior of infection; assay type: functional, organism-based; set-up: dose 6.25 mg/kg; method in brief: as §4
Fusarium solani [15] = experiment: Antifungal activity against low - inoculum 7.5 x 10^4 conidia/ml Fusarium solani infected in ICR mouse assessed as rate of survival at 12.5 mg/kg, po BID treated 2 days prior of infection; assay type: functional, organism-based; set-up: dose 12.5 mg/kg; method in brief: as §4
Fusarium solani [16] = experiment: Antifungal activity against low - inoculum 7.5 x 10^4 conidia/ml Fusarium solani infected in ICR mouse assessed as bacterial count in kidney tissue at 6.25 mg/kg, po BID treated 2 days prior of infection; assay type: functional
Method in brief: (§5)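 Prophylaxis model: posaconazole oral suspension was given by gavage BID starting 2 days before i.v. conidial challenge and continued to day 9. ICR mice were made neutropenic with 5-fluorouracil 150 mg/kg i.v. 1 day pre-inoculation, with n ≥10 per regimen. Kidneys were homogenized and plated on potato dextrose agar, and CFU/g was read after 48 h. Results were compared with untreated controls by Mann-Whitney.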

Fusarium solani [17] = experiment: Antifungal activity against low - inoculum 7.5 x 10^4 conidia/ml Fusarium solani infected in ICR mouse assessed as bacterial count in kidney tissue at 50 mg/kg, po BID treated 2 days prior of infection; assay type: functional; method in brief: as §5
Fusarium solani [18] = experiment: Antifungal activity against low - inoculum 7.5 x 10^4 conidia/ml Fusarium solani infected in ICR mouse assessed as rate of survival at 50 mg/kg, po BID treated 2 days prior of infection; assay type: functional, organism-based; set-up: dose 50 mg/kg; method in brief: as §4
Fusarium solani [19] = experiment: Antifungal activity against low - inoculum 7.5 x 10^4 conidia/ml Fusarium solani infected in ICR mouse assessed as bacterial count in kidney tissue at 25 mg/kg, po BID treated 2 days prior of infection; assay type: functional; method in brief: as §5
Fusarium solani [20] = experiment: Antifungal activity against inoculum range 7.7 x 10^4 to 7.8 x 10^4 conidia/animal Fusarium solani infected in ICR mouse assessed as bacterial count in kidney tissue at 12.5 mg/kg, po BID treated after 12 hrs of inoculation; assay type: functional; method in brief: as §2
Fusarium solani [21] = experiment: Antifungal activity against inoculum range 6.5 x 10^5 to 6.8 x 10^5 conidia/animal Fusarium solani infected in ICR mouse assessed as bacterial count in kidney tissue at 12.5 mg/kg, po BID treated after 12 hrs of inoculation; assay type: functional; method in brief: as §2
Fusarium solani [22] = experiment: Antifungal activity against inoculum range 6.5 x 10^5 to 6.8 x 10^5 conidia/animal Fusarium solani infected in ICR mouse assessed as bacterial count in kidney tissue at 6.25 mg/kg, po BID treated after 12 hrs of inoculation; assay type: functional; method in brief: as §2

CC[C@@H]([C@H](C)O)n1ncn(-c2ccc(N3CCN(c4ccc(OC[C@@H]5CO[C@@](Cn6cncn6)(c6ccc(F)cc6F)C5)cc4)CC3)cc2)c1=O [POSACONAZOLE]
IC50 (Fusarium solani [1]): 4.7 µg/mL (≈ 6.71 µM)
IC90 (Fusarium solani [1]): > 8 µg/mL
log10CFU/g (Fusarium solani [2]): 5.4
Activity (Fusarium solani [3]): Active
MIC (Fusarium oxysporum): > 16 µg/mL
log10CFU/g (Fusarium solani [4]): 5.2
Activity (Fusarium solani [5]): Active
Activity (Fusarium solani [6]): Active
Activity (Fusarium solani [7]): Active
log10CFU/g (Fusarium solani [8]): 5.3
Activity (Fusarium solani [9]): Active
IC50 (Fusarium solani [10]): 1.7 µg/mL (≈ 2.43 µM)
IC90 (Fusarium solani [10]): 4.1 µg/mL (≈ 5.85 µM)
concentration at 4 h [11]: 5300 ng/mL
Activity (Fusarium solani [12]): Active
Activity (Fusarium solani [13]): Active
Activity (Fusarium solani [14]): Active
Activity (Fusarium solani [15]): Active
log10CFU/g (Fusarium solani [16]): 2.8
log10CFU/g (Fusarium solani [17]): 2.9
Activity (Fusarium solani [18]): Active
log10CFU/g (Fusarium solani [19]): 4.5
log10CFU/g (Fusarium solani [20]): 5.1
log10CFU/g (Fusarium solani [21]): 5.8
log10CFU/g (Fusarium solani [22]): 6
